Screening data: PubChem, several laboratories
RBBP9 inh = blocks human serine hydrolase RBBP9; O75884; recombinant RBBP9, FP-Rh probe fluorescence polarization; inhibition, % at 7.94 µM; 220,000 compounds, 0.2% hits; AID 1515;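 active = inhibition above the campaign mean of all tested compounds plus 3 SD, cut at about 14% in these data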;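 note: plate controls were DMSO wells with RBBP9 for no effect and wells lacking RBBP9 protein for full effect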
Target sequence (O75884 whole entry, looked up): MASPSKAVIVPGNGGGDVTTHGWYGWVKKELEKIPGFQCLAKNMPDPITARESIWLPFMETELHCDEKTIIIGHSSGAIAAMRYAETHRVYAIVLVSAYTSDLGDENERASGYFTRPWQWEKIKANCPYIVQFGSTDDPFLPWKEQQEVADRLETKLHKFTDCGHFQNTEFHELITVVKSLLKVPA
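Material: RBBP9 protein. Amount: RBBP9 at 2.5 µM in dispensed solution, before mixing. Schedule: 30 min then 45 min, 25 °C. Medium: Tris buffer pH 8.0, NaCl, Pluronic. Measured by: fluorescence polarization. Measure: percent inhibition from mP, scaled between DMSO and no-protein wells. Replication: one well per compound.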
PREPL inh = inhibitors of human prolyl oligopeptidase-like enzyme PREPL; Q4J6C6; recombinant PREPL, fluorescence polarization activity-based probe; AID 2751; inhibition, % at 5.96 µM; 320,000 compounds, 0.68% hits; in the data active = inhibition above about 43%;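 note: 0% = enzyme with DMSO and 100% = wells lacking enzyme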
UBC9 SUMO inh = inhibitors of human SUMOylation (UBC9). P63279. HTRF SUMOylation assay, SAE1/SAE2 + UBC9, in vitro. inhibition, % at 35 µM. 290,000 compounds, 0.36% hits; in the data active = inhibition above about 50%, passing the limit was not always enough
Target sequence (P63279 whole entry, looked up): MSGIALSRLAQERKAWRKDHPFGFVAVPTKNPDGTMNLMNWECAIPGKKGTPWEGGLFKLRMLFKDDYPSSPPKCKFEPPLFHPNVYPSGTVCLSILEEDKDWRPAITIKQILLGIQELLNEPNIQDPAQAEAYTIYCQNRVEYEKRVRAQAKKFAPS
Rin1-Abl PPI inh = blocks binding of human Rin1 to Abl; P00519+Q13671; TR-FRET Rin1/Abl binding, biochemical; inhibition, % at 7.35 µM; 360,000 compounds, 0.4% hits; in the data active = inhibition above about 5%, passing the limit was not always enough
UBC13 inh = human UBC13 polyubiquitination inhibition | UBC13 polyubiquitin chain formation, TR-FRET | inhibition, % at 20 µM | 330,000 compounds, 0.47% hits | AID 485273; in the data active = inhibition above about 45%, passing the limit was not always enough
Target sequence (P61088 whole entry, looked up): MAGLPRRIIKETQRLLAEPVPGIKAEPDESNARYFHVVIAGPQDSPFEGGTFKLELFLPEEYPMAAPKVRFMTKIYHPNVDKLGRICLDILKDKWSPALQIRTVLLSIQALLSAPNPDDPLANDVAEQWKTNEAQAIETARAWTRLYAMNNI
ALR H2O2 inh = blocks human ALR sulfhydryl oxidase activity; purified ALR, DTT oxidation, H2O2 HRP-luminol luminescence; inhibition, % (no concentration beside the values); 290,000 compounds, 3.8% hits;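 active = mean replicate inhibition above about 79%, with every replicate also reaching it, limit read from the data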
Active calls of the source: *; . = no result given. Only some compounds are listed: those with a hit (about 4.3% of all), similar ones and a draw of the others.

SMILES	RBBP9 inh	PREPL inh	UBC9 SUMO inh	Rin1-Abl PPI inh	UBC13 inh	ALR H2O2 inh
Cc1[nH]n(-c2cccc([N+](=O)[O-])c2)c(=O)c1-c1ccccc1	-5	-2	-13	-7	8	89*
O=C1CC(=O)N(Cc2ccco2)C(=S)N1	-10	11	83*	4	16	74
COc1ccc(OC)c(NC(=O)c2ccccc2SC)c1	4	0	-6	-2	13	-10
COc1ccc(C(=O)c2c3ccc(C(F)(F)F)cc3[n+]([O-])n2CCCC(N)=O)cc1	.	11	.	3	-15	14
CC(=O)NC1C(=O)N(CCN2CCOCC2)c2ccc(Br)cc21 (centres undefined)	.	-3	62*	2	-2	.
COc1ccc2c(c1)CCC(C)N2C(=O)C(=O)c1c[nH]c2ccccc12 (centres undefined)	-5	-6	2	-7	12	0
Cc1ccc(Nc2nc(CSc3nnc(-c4cccs4)o3)cs2)cc1	-7	-18	-19	0	4	54
Cc1cc(C)nc(N(C#N)Cc2ccc([N+](=O)[O-])cc2)n1	-9	15	-4	-1	-12	-2
Cc1ccc(SCC(=O)Nc2cccc(NC(=O)c3ccco3)c2)cc1	-14	-6	-21	3	1	-3
OC[C@@H]1CN(CCNc2ccccc2)C[C@H](n2cnc3c(NCc4ccncc4)ncnc32)O1	.	.	.	0	.	.
O=C(CS(=O)(=O)c1ccccc1)Nc1nc(-c2ccccc2)cs1	-19	-12	-8	-2	-4	99*
Cc1c(N=C2NC(=O)/C(=C/c3ccc(O)cc3)S2)c(=O)n(-c2ccccc2)n1C	2	5	2	-3	-6	99*
OCc1csc(=Nc2ccccc2)n1-c1ccccc1	10	2	-2	-4	0	99*
N#CCC(=O)Nc1ccc(C(=O)OCC(=O)NNC(=O)c2ccc(Cl)cc2)cc1	.	2	.	1	-4	67
C=CCOc1ccc(/C=N/NC(=O)C(=O)N2CCCCCC2)cc1OC	.	4	10	-1	0	.
O=C(CSc1nc2[nH]ncc2c(=O)n1-c1ccccc1)c1ccc2c(c1)OCCO2	3	-7	12	2	-4	.
CCOc1ccc(C2CC=C(C(C)=O)CN2S(=O)(=O)c2ccc(C)cc2)cc1 (centres undefined)	.	.	.	6	.	.
Cc1oc(-c2ccccc2F)nc1CSCC(=O)NCc1ccc2c(c1)OCO2	0	-17	-15	3	-8	98*
Cc1ccc(C(=O)N(c2ccccn2)C(C)c2ccco2)cc1C (centres undefined)	0	-6	12	1	1	97*
O=C(OCCNc1ccc(C(F)(F)F)cc1[N+](=O)[O-])c1cc2ccccc2oc1=O	-3	9	21	1	0	-5
CCOC(=O)c1nn(-c2ccc3c(c2)OCO3)cc1O	-5	2	.	-4	11	94*
CC(=O)N1NC(=Nc2ccccc2)SC1(C)C	-6	1	2	0	-5	98*
Cc1ccc(CNc2ccc3c(c2)ncn3C(C)C)cc1	-3	28	10	-1	-9	93*
CC1(C)CN(c2ccccc2)N(C(=O)c2ccc(F)cc2)C1=O	-8	3	-5	0	6	100*
COc1cc(-c2cc[n+](C)cc2)ccc1O	.	4	.	0	-28	99*
SMILES	RBBP9 inh	PREPL inh	UBC9 SUMO inh	Rin1-Abl PPI inh	UBC13 inh	ALR H2O2 inh
C=CCN1C(=O)/C(=C\c2ccc(C)cc2)N=C1SCC(=O)NCCC	-2	16	11	3	2	98*
O=C(CSc1nc2[nH]ncc2c(=O)n1-c1ccccc1Br)NCc1ccco1	-1	-3	-1	5	21	.
CCCCn1c(NCCO)nc2ccccc21	-1	13	-13	-1	5	98*
C[C@@H]1CN([C@H](C)CO)C(=O)CCCn2cc(nn2)CO[C@H]1CN(C)S(=O)(=O)c1ccc(C#N)cc1	.	.	.	0	.	.
Cc1c(Br)cnn1C(C)C(=O)N1CCN(c2ccc(F)cc2)CC1 (centres undefined)	.	16	.	-3	-9	94*
CN1CCN(c2cc(C(F)(F)F)nc3ccc(F)cc23)CC1	-9	3	23	-1	-2	45
CCOC1=C2CN(S(=O)(=O)c3ccc(C)cc3)[C@H](c3cccc(Cl)c3)C[C@@H]2N(S(=O)(=O)c2ccccc2[N+](=O)[O-])[C@H](c2ccccc2)C1	.	.	.	3	.	.
CC(=O)n1c(=O)c2ccccc2c(=O)n1-c1ccccc1	.	0	12	-2	9	98*
CC(=O)C1CCC2C3CC=C4N(C)C(=O)CCC4(C)C3CCC12C (centres undefined)	.	.	.	4	.	.
NC(=O)c1ccccc1N1CCCCC1	-2	-2	-12	0	-9	4
COCCNC(=O)c1onc(CCl)c1C(=O)OC	-1	-2	-7	4	2	48
COc1ccc(-c2nc(CS(=O)CC(=O)NCCc3ccc(C)cc3)c(C)o2)cc1OC (centres undefined)	.	5	13	1	-9	99*
CC(=O)Nc1cccc(Nc2nc(-c3ccccc3F)nc3ccccc23)c1	-8	1	14	0	5	98*
COc1cc(OC)c(NC(C)C(=O)NCc2ccccc2)cc1Cl (centres undefined)	-1	1	13	5	-12	94*
CN(C(=O)COC(=O)C1=COCCO1)c1c(N)n(Cc2ccccc2)c(=O)[nH]c1=O	.	6	.	0	-4	5
CS(=O)(=O)NCc1ccccc1Br	.	-4	.	.	3	1
COc1ccc(OC)c(NC(=O)CSc2nc3[nH]c(=O)[nH]c(=O)c3s2)c1	.	.	.	0	.	.
Cc1[nH]c2ccccc2c1/C=N/NC(=O)Cc1cccs1	-9	18	-21	0	3	94*
CN(C)c1ccc(/C=N/NC(=O)C[n+]2ccccc2)cc1	.	-1	.	-1	-11	99*
COc1ccc(S(=O)(=O)N2CCC(C(=O)Nc3ccccc3N3CCCC3)CC2)cc1OC	.	6	-13	1	-2	97*
CCC(CNC(=O)c1c(C)nn(-c2ccccc2)c1Cl)c1ccccc1 (centres undefined)	.	-2	-6	0	6	2
COc1ccc(NC(=O)CSCC(=O)Nc2ccccc2N2CCCC2)cc1	.	2	.	2	-1	99*
O=C(CSc1ccccc1)N1CCCC(N2CCN(c3ccccc3)CC2)C1 (centres undefined)	.	-12	-8	4	0	99*
CCN1C[C@@H]2[C@@H]3C(=O)N(Cc4ccccc4)C(=O)[C@@H]3[C@](Cc3ccccc3)(C(=O)OC)N2C1=NC	.	.	.	2	.	.
CN(C)c1ccc(/C=C2/NC(=O)NC2=O)cc1	-1	5	-19	-5	-21	99*
O=c1[nH]cnc2ncc(-c3ccc(O)cc3)nc12	.	-3	.	-6	-8	100*
